BindingDB's records for doi:10.1021/jm0510629 (University of Houston, 2006)

Key:
Integrase [1] = target: T1, Integrase (Human immunodeficiency virus 1, UniProt Q7ZJM1); experiment: Inhibition of strand transfer activity of HIV1 integrase
Outline: (§1)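 Then 20 nM 5′-32P-labeled 21-mer oligonucleotide added for 1 h. Quenched with formamide loading dye. % inhibition from 19-mer (3′-processing) or strand transfer product fractions versus DNA-alone and DNA+IN controls. IC50 from log concentration versus % inhibition plot.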

Integrase [2] = target: T1, Integrase; experiment: Inhibition of 3'-processing activity of HIV1 integrase; outline: as §1

T1 sequence (Q7ZJM1 whole entry): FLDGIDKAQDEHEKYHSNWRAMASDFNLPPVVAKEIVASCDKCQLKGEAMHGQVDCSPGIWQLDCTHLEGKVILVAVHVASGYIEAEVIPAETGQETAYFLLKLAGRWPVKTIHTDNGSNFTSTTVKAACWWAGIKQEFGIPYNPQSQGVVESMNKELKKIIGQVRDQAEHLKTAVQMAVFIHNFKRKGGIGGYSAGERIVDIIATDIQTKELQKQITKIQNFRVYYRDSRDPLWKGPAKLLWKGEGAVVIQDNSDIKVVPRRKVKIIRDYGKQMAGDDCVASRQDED

Row | IC50 (Integrase [1]) [µM] | IC50 (Integrase [2]) [µM] | Structure (SMILES)
1 | > 1000 | > 1000 | Cc1ccc(C(=O)C2C(=O)C(=O)N(CCN(C)C)C2c2ccccc2F)cc1 (configuration not stated) [1-(2-(dimethylamino)ethyl)-5-(2-fluorophenyl)-3-hydroxy-4-(4-methylbenzoyl)-1H-pyrrol-2(5H)-one]
2 | > 100 | > 100 | CN(C)CCCN1C(=O)C(=O)C(C(=O)c2cccs2)C1c1cccs1 (configuration not stated) [1-(3-(dimethylamino)propyl)-3-hydroxy-5-(thiophen-2-yl)-4-(thiophene-2-carbonyl)-1H-pyrrol-2(5H)-one]
3 | > 1000 | > 1000 | O=C1C(=O)N(CCCN2CCOCC2)C(c2ccccc2F)C1C(=O)c1ccc(F)cc1 (configuration not stated) [4-(4-fluorobenzoyl)-5-(2-fluorophenyl)-3-hydroxy-1-(3-morpholinopropyl)-1H-pyrrol-2(5H)-one]
4 | > 100 | > 100 | COc1ccc(C2C(C(=O)c3ccccc3)C(=O)C(=O)N2CCCO)cc1OC (configuration not stated) [4-benzoyl-5-(3,4-dimethoxyphenyl)-3-hydroxy-1-(3-hydroxypropyl)-1H-pyrrol-2(5H)-one]
5 | > 1000 | > 1000 | COc1ccc(C2C(C(=O)c3ccc(F)cc3)C(=O)C(=O)N2CCN(C)C)cc1OC (configuration not stated) [5-(3,4-dimethoxyphenyl)-1-(2-(dimethylamino)ethyl)-4-(4-fluorobenzoyl)-3-hydroxy-1H-pyrrol-2(5H)-one]
6 | > 100 | > 100 | NCCCCCCNC(=O)c1c(O)c2ccccc2oc1=O [N-(6-aminohexyl)-4-hydroxy-2-oxo-2H-chromene-3-carboxamide]
